Tests used:
HT-29 = test: Concentration required to inhibit growth of human […] cell line by 50% was determined; type: functional, cell-based
How it was run: (§1)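 SRB colorimetric growth assay in A549 lung and HT-29 colon carcinoma cells. Cells seeded at 5 × 10^3 per well in RPMI and attached for 18 h in drug-free medium. Samples added in (3:7) DMSO/H2O for 48–72 h exposure. Cells fixed with cold 50% (w/v) TCA at 4 °C for 60 min, then stained with 0.4% SRB in 1% acetic acid for 10 min. Bound dye solubilised in Tris, OD read at 490 nm.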

A549 = test: Concentration required to inhibit growth of human A549 cell line by 50%; type: functional, cell-based; how it was run: as §1

Row | SMILES | IC50 (HT-29) [nM] | IC50 (A549) [nM]
1 | CC[C@H](C)C1NC(=O)[C@@H](NC(=O)[C@@H](CC(C)C)N(C)C(=O)[C@@H]2CCCN2C(=O)C(C)O)[C@@H](C)OC(=O)[C@H](Cc2ccc(O)cc2)N(C)C(=O)[C@@H]2CCCN2C(=O)[C@H](CC(C)C)NC(=O)[C@@H](C(C)C)OC(=O)C[C@H]1O (stereo partly drawn) [TAMANDARIN A] | 0.95 | 0.95
2 | CC[C@H](C)[C@@H]1NC(=O)[C@@H](NC(=O)[C@@H](C)N2CCC3(CCCN3C(=O)C(C)C)C2=O)[C@@H](C)OC(=O)[C@H](Cc2ccc(OC)cc2)N(C)C(=O)[C@@H]2CCCN2C(=O)[C@H](CC(C)C)NC(=O)[C@H](C)C(=O)[C@@H](C(C)C)OC(=O)C[C@H]1O (stereo partly drawn) | 89.1 | 89.1
3 | CC[C@H](C)C1NC(=O)[C@@H](NC(=O)[C@@H](CC(C)C)N2CCC3(CCCN3C(=O)C(C)=O)C2=O)[C@@H](C)OC(=O)[C@H](Cc2ccc(O)cc2)N(C)C(=O)[C@@H]2CCCN2C(=O)[C@H](CC(C)C)NC(=O)[C@@H](C(C)C)OC(=O)C[C@H]1O (stereo partly drawn) | 93.8 | 93.8
4 | CC[C@H](C)[C@@H]1NC(=O)[C@@H](NC(=O)[C@@H](C)N2CCC3(CCCN3C(=O)OC(C)(C)C)C2=O)[C@@H](C)OC(=O)[C@H](Cc2ccc(OC)cc2)N(C)C(=O)[C@@H]2CCCN2C(=O)[C@H](CC(C)C)NC(=O)[C@H](C)C(=O)[C@@H](C(C)C)OC(=O)C[C@H]1O (stereo partly drawn) | 8.68 | 8.68
5 | C=C(C)C(=O)N1CCCC12CCN([C@H](CC(C)C)C(=O)N[C@@H]1C(=O)NC([C@@H](C)CC)[C@H](O)CC(=O)O[C@H](C(C)C)C(=O)N[C@@H](CC(C)C)C(=O)N3CCC[C@H]3C(=O)N(C)[C@@H](Cc3ccc(O)cc3)C(=O)O[C@@H]1C)C2=O (stereo partly drawn) | 93.9 | 93.9
6 | CC[C@H](C)[C@@H]1NC(=O)[C@@H](NC(=O)[C@@H](C)N2CCC3(CCCN3C(=O)C(C)=O)C2=O)[C@@H](C)OC(=O)[C@H](Cc2ccc(OC)cc2)N(C)C(=O)[C@@H]2CCCN2C(=O)[C@H](CC(C)C)NC(=O)[C@H](C)C(=O)[C@@H](C(C)C)OC(=O)C[C@H]1O (stereo partly drawn) | 8.9 | 8.55
7 | CC[C@H](C)C1NC(=O)[C@@H](NC(=O)[C@@H](CC(C)C)N2CCC3(CCCN3C(=O)OC(C)(C)C)C2=O)[C@@H](C)OC(=O)[C@H](Cc2ccc(O)cc2)N(C)C(=O)[C@@H]2CCCN2C(=O)[C@H](CC(C)C)NC(=O)[C@@H](C(C)C)OC(=O)C[C@H]1O (stereo partly drawn) | 4.56 | 4.56
8 | CC[C@H](C)C1NC(=O)[C@@H](NC(=O)[C@@H](CC(C)C)N(C)C(=O)[C@@H]2CCCN2C(=O)C(C)=O)[C@@H](C)OC(=O)[C@H](Cc2ccc(O)cc2)N(C)C(=O)[C@@H]2CCCN2C(=O)[C@H](CC(C)C)NC(=O)[C@@H](C(C)C)OC(=O)C[C@H]1O (stereo partly drawn) [DEHYDROTAMANDARIN A] | 0.47 | 0.47
9 | CC[C@H](C)C1NC(=O)[C@@H](NC(=O)[C@@H](CC(C)C)N2CCC3(CCCN3C(=O)C(C)C)C2=O)[C@@H](C)OC(=O)[C@H](Cc2ccc(O)cc2)N(C)C(=O)[C@@H]2CCCN2C(=O)[C@H](CC(C)C)NC(=O)[C@@H](C(C)C)OC(=O)C[C@H]1O (stereo partly drawn) | 93.8 | 93.8

Reference: ChEMBL document CHEMBL1138811, “Synthesis, conformational analysis, and cytotoxicity of conformationally constrained aplidine and tamandarin A analogues incorporating a spirolactam beta-turn mimetic” (J Med Chem, 2004)
